≈ marks a conversion by molar mass, not a printed value.
Columns and labels:
Format in all cases: functional, organism-based
Leishmania donovani = assay: Antileishmanial activity against Leishmania donovani PP75 promastigotes
Method in brief: (§1)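 Promastigotes grown at 28 °C in stationary culture, seeded at 1 × 10^4 per 100 µL well in RPMI 1640-based Leishmania medium. DMSO-dissolved samples added to give 100 µg/mL final and serial dilutions. IC50 = concentration causing 50% reduction in parasite viability. Pentamidine (10 µg/mL) positive control.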

Plasmodium falciparum = assay: Antiplasmodial activity against chloroquine-sensitive Plasmodium falciparum F32-Tanzania
Method in brief: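 Culture per Trager and Jensen on glucose-enriched RPMI 1640 with 10% human serum at 37 °C. After 24 h, medium replaced with fresh medium containing compound at 0.1, 1 and 10 µg/mL, then incubated 48 h more. Blood smears on day 3; parasitemia compared with control. IC50 read graphically from concentration versus % inhibition. Chloroquine (0.1 µg/mL) positive control. Triplicate.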

Leishmania braziliensis = assay: Antileishmanial activity against Leishmania braziliensis 2903 promastigotes; method in brief: as §1
Leishmania amazonensis = assay: Antileishmanial activity against Leishmania amazonensis PH8 promastigotes; method in brief: as §1
Trypanosoma cruzi = assay: Antitrypanosomal activity against Trypanosoma cruzi Tulahuen

IC50 (Leishmania donovani) [µg/mL]	IC50 (Plasmodium falciparum) [µg/mL]	IC50 (Leishmania braziliensis) [µg/mL]	IC50 (Leishmania amazonensis) [µg/mL]	IC50 (Trypanosoma cruzi) [µg/mL]	Structure (SMILES)
> 100	> 10	78.8 (≈ 259 µM)	> 100	> 20	COc1c(/C=C/C(C)(C)O)cc(C(=O)O)cc1CC=C(C)C
86.9 (≈ 368 µM)	10 (≈ 42.3 µM)	74.4 (≈ 315 µM)	78.2 (≈ 331 µM)	15.6 (≈ 66 µM)	C=C(C)C(O)Cc1cc(C(=O)OC)ccc1O (stereo not given)
62.5 (≈ 284 µM)	2.8 (≈ 12.7 µM)	74.4 (≈ 338 µM)	74.4 (≈ 338 µM)	> 20	COC(=O)c1ccc(O)c(CC=C(C)C)c1
18.5 (≈ 78.3 µM)	4.1 (≈ 17.4 µM)	13.8 (≈ 58.4 µM)	18.2 (≈ 77 µM)	18.5 (≈ 78.3 µM)	COC(=O)c1cc(O)c(O)c(CC=C(C)C)c1
40 (≈ 146 µM)	> 10	34.1 (≈ 124 µM)	45.3 (≈ 165 µM)	> 20	CC(C)=CCc1cc(C(=O)O)cc(CC=C(C)C)c1O
81.9 (≈ 325 µM)	> 10	81.9 (≈ 325 µM)	89.5 (≈ 355 µM)	16.4 (≈ 65 µM)	C=C(C)C(O)Cc1cc(C(=O)OC)cc(O)c1O (racemic)
67.3 (≈ 232 µM)	> 10	67.6 (≈ 233 µM)	67.6 (≈ 233 µM)	> 20	C=C(C)C(O)Cc1cc(C(=O)O)cc(CC=C(C)C)c1O (racemic)

From ChEMBL document CHEMBL1156649, “Benzoic acid derivatives from Piper species and their antiparasitic activity” (J Nat Prod, 2008)
